Measurements: PubChem BioAssay
The source made the active and inactive calls. Unless noted, no stated cut-off is given here; in the data, active means inhibition above about 30%; inactive means the rest.

Tests used:
[1] = Her2 expression decrease, cell viability multiplex – SKBR3 breast tumor cells, AlphaScreen, ATP viability, primary screen (AID 461;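 active means Her2 level under about 52% in both replicate screens, with viability over 70% of control, limit read from the data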;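 on Her2 level: lower value means less Her2 protein in the cells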;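 on viability: percent of carrier control wells set as 100% viability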); conditions: SKBR3 Her2 protein level, 18-24 h, measured here: SKBR3 viability, ATP luminescence, at 10 µM
[2] = target: Receptor tyrosine-protein kinase erbB-2 (Homo sapiens) (UniProt P04626); test: as above; conditions: 18-24 h, at 10 µM, stronger effect = lower value
Sequence of Receptor tyrosine-protein kinase erbB-2 (Homo sapiens) (P04626 whole entry, looked up): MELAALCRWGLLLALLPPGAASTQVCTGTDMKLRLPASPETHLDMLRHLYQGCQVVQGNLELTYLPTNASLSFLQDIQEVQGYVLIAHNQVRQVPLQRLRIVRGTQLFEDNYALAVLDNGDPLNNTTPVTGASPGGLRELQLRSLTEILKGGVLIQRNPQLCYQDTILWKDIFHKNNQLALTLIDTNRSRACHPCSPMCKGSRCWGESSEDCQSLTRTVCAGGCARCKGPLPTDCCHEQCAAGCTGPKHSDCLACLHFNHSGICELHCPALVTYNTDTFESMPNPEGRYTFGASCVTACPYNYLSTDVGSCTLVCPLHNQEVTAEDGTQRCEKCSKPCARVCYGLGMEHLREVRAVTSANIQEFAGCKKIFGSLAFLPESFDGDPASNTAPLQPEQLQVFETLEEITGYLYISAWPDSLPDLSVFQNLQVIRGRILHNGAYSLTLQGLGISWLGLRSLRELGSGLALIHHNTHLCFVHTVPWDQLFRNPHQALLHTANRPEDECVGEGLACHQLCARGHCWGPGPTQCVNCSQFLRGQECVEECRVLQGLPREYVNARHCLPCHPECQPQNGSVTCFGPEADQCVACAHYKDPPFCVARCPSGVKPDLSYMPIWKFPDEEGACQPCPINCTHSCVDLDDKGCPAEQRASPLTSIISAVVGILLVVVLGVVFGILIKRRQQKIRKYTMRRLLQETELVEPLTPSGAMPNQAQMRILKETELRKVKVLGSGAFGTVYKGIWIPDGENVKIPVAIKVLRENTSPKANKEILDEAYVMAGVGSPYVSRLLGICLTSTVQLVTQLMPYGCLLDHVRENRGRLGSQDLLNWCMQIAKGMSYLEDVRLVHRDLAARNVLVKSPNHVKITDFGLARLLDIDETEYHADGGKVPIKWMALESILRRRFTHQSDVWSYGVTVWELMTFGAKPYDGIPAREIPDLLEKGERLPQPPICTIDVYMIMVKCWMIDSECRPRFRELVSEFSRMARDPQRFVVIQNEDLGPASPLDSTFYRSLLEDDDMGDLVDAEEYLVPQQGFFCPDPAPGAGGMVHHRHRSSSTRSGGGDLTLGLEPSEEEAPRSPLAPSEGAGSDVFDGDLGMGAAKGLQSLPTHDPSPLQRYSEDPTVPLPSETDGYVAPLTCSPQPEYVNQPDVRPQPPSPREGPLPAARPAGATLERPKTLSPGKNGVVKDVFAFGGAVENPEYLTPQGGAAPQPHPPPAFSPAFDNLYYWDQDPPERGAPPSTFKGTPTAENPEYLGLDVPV

[3] = reduced viability of SK-BR-3 breast cancer cells – cell-based, 24 h, human, pilot screen (AID 572;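 active means viability at or below 10% of carrier control in both of two separate runs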;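 further: compound exposure lasted between 18 and 24 h rather than exactly 24 h; 100% = carrier-treated control wells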); conditions: SK-BR-3 viability, CellTiter-Glo luminescence, at 10 µM, stronger effect = lower value
[4] = HUVEC growth inhibition – cell-based, human, primary screen (AID 575;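 active means viability at or below 30% in both replicate assays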;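 further: 100% = median of untreated cell wells with 0.1% DMSO on each plate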); conditions: HUVEC proliferation, CellTiter-Glo luminescence, 72 h; at 10 µM; stronger effect = lower value
In short: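 Test system: primary human umbilical vein endothelial cells; medium: endothelial basal medium with 2% FBS plus growth supplements; dosing: 10 µM compound only; times: 72 h treatment at 37 °C; signal: CTG luminescence; read-out: % viability relative to median vehicle-well signal on each plate; control set: vehicle and MePR control wells; plate: 384-well, collagen-coated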

[5] = H69AR cell proliferation blockers – human, duplicate replicates, primary screen (AID 580;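 active means viability at or under a set limit in both replicates, limit being median viability minus 3 SD, cut at about 48% in these data, passing the limit was not always enough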;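 further: 100% = mean luminescence of untreated wells and 0% = no signal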); conditions: H69AR lung tumor cells viability, ATP luminescence, 72 h; at 10 µM; stronger effect = lower value
[6] = MRP1 drug-resistance reversers in H69AR cells – cell-based, doxorubicin co-treatment, pilot screen (AID 601;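 active means viability loss from added drug above about 55%, and viability with drug at most 40%, in both replicates, limit read from the data, passing the limit was not always enough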); conditions: CellTiter-Glo, 72 h, at 10 µM; for differential viability (reversal): stronger effect = higher value
[7] = yeast transport mutant growth inhibition pilot in 384-well plates, post-Golgi transport modulator project (AID 636; in the data active means inhibition above about 31%); conditions: absorbance 615 nm, about 18 h, stronger effect = higher value
[8] = growth suppression of yeast trafficking mutant, preliminary HTS, modulators of trafficking downstream of Golgi apparatus project, 1536-format plate, OD 615 nm (AID 637); conditions: yeast transport mutant growth, absorbance 615 nm, 18 h; stronger effect = higher value
[9] = H69AR cells + 2 uM doxorubicin, measured here: viability with 2 uM doxorubicin, stronger effect = lower value
[10] = H69AR cells, compound alone cytotoxicity

| Compound | viability [1] | Her2 level [2] | viability [3] | viability [4] | viability [5] | differential viability (reversal) ([6]; H69AR cells + 2 uM doxorubicin) | viability [6, 9] | viability [6, 10] | inhibition [7] | inhibition [8] |
| --- | --- | --- | --- | --- | --- | --- | --- | --- | --- | --- |
| CC12CCC(C(=O)O)(c3nc(C#N)c(C#N)nc31)C2(C)C (stereo not given) | 106% | 96.5% (inactive) | 106% (inactive) | 115% (inactive) | 91.6% (inactive) | 6.8% (inactive) | 84.8% | 91.6% | -6.27% (inactive) | 6.07% (inactive) |
| CCn1cc(C(=O)OCc2ccc(F)cc2)c(=O)c2ccc(C)nc21 | 104% | 82% (inactive) | 104% (inactive) | 89.3% (inactive) | 79.3% (inactive) | 1.26% (inactive) | 78.1% | 79.3% | -2.27% (inactive) | 0.16% (inactive) |
| COc1cccc(-c2cc(C(=O)N3CCCc4ccccc43)no2)c1 | 110% | 89.5% (inactive) | 110% (inactive) | 94.6% (inactive) | 92.4% (inactive) | 5.08% (inactive) | 87.4% | 92.4% | -6.49% (inactive) | -0.83% (inactive) |
| Cc1ccc(-c2cn3cccnc3n2)cc1NC(=O)c1ccc(Br)o1 | 95.5% | 86.5% (inactive) | 95.5% (inactive) | 97.6% (inactive) | 88.5% (inactive) | 8.45% (inactive) | 80% | 88.5% | -0.39% (inactive) | -7.46% (inactive) |
| Cc1cccc(NC(=O)CC2NC3CCCCC3NC2=O)c1 (stereo not given) | 99.5% | 102% (inactive) | 99.5% (inactive) | 96.7% (inactive) | 93.6% (inactive) | 2.89% (inactive) | 90.7% | 93.6% | -3.42% (inactive) | -1.17% (inactive) |
| COc1cc(OC)cc(-c2nc3nc(C)c(CCC(=O)O)c(C)n3n2)c1 | 106% | 81.5% (inactive) | 106% (inactive) | 80.1% (inactive) | 91.5% (inactive) | 7.47% (inactive) | 84% | 91.5% | -4.08% (inactive) | 0.18% (inactive) |
| COc1ccccc1OC(=O)c1ccc(SC)cc1OC | 83% | 88% (inactive) | 83% (inactive) | 98.4% (inactive) | 94.1% (inactive) | 2.65% (inactive) | 91.4% | 94.1% | 1.05% (inactive) | -5.97% (inactive) |
| CCOc1ccccc1C(=O)NCC(=O)OCC(=O)N1C(C)CCCC1C (stereo not given) | 98.5% | 89% (inactive) | 98.5% (inactive) | 102% (inactive) | 103% (inactive) | 9.78% (inactive) | 93.4% | 103% | -3.77% (inactive) | -3.02% (inactive) |
| COc1ccc(C(=O)Nn2c(SCC(=O)NCC3CCCO3)nc3ccccc3c2=O)cc1 (stereo not given) | 92.5% | 95% (inactive) | 92.5% (inactive) | 76.8% (inactive) | 83.8% (inactive) | 9.29% (inactive) | 74.5% | 83.8% | -6.53% (inactive) | -0.81% (inactive) |
| COc1cccc(C(=O)Nc2ccc(NC(C)=O)cn2)c1 | 98% | 76% (inactive) | 98% (inactive) | 92.4% (inactive) | 106% (inactive) | 12.5% (inactive) | 93.2% | 106% | -5.27% (inactive) | -4.92% (inactive) |
| Cn1cccc1Cc1nnc(SCC(N)=O)n1-c1ccc(F)cc1 | 88% | 94.5% (inactive) | 88% (inactive) | 98.5% (inactive) | 99.8% (inactive) | 12.2% (inactive) | 87.6% | 99.8% | -1.28% (inactive) | 1.33% (inactive) |
| Cc1cc(C)n2nc(SCC(=O)N(C)c3ccccc3)nc2n1 | 89.5% | 87% (inactive) | 89.5% (inactive) | 94.8% (inactive) | 104% (inactive) | 1.41% (inactive) | 102% | 104% | -7.57% (inactive) | 6.39% (inactive) |
| CC(=O)c1cccc(NC(=O)NCc2ccccn2)c1 | 91% | 87% (inactive) | 91% (inactive) | 92% (inactive) | 97.6% (inactive) | 6.09% (inactive) | 91.5% | 97.6% | -4.47% (inactive) | -4.17% (inactive) |
| CCN1CCN(c2c(Cl)cccc2NC(=O)c2ccc3c(c2)OCCO3)CC1 | 80% | 84.5% (inactive) | 80% (inactive) | 95.2% (inactive) | 81.7% (inactive) | 1.33% (inactive) | 80.4% | 81.7% | -5% (inactive) | 3% (inactive) |
| Cc1coc(NC(=O)CSc2nc(-c3ccncc3)cc(C(F)(F)F)c2C#N)n1 | 106% | 71% (inactive) | 106% (inactive) | 79% (inactive) | 71.8% (inactive) | 1.41% (inactive) | 70.4% | 71.8% | -2.5% (inactive) | 0.73% (inactive) |
| Cc1cc(-c2ccccc2)nc2cc(C(N)=O)nn12 | 102% | 94% (inactive) | 102% (inactive) | 101% (inactive) | 96% (inactive) | 8.83% (inactive) | 87.1% | 96% | -2.63% (inactive) | 1.61% (inactive) |
